Laboratory results as given in ChEMBL document CHEMBL1144069, “Cytotoxic activities of hypocretenolides from Leontodon hispidus” (J Nat Prod, 1999).
Calls of active or inactive are those of the source. The calls are words filed in the database; no cut-off is given here.

Tests used:
Assay type in all cases: functional, cell-based
[1] = Cytotoxicity against human GTB cells after 5 hrs by MTT assay
Outline: (§1)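 Leukemic cells at 0.5 × 10^6 cells/mL in RPMI were exposed to 0.01–2.00 µM compound (0.1% final DMSO) at 37 °C and 5% CO2. Viability was measured as MTT formazan, dissolved in DMSO and read at 550 and 630 nm. Three wells per point, on three separate days (n = 9). IC50 was taken graphically from per-experiment dose curves.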

[2] = test system: HL-60; test: Cytotoxicity against human HL-60 cells after 5 hrs by MTT assay; conditions: HL-60, 5 h; outline: as §1
[3] = test system: A-431; test: Cytotoxicity against human A431 cells after 24 hrs by [3H]thymidine incorporation assay
Outline: (§2)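 Adherent tumor cells (100 µL at 1 × 10^6 cells/mL) were overlaid with 100 µL of medium containing compound in the 0.25–4.00 µM range (0.1% final DMSO). The medium control had no compound. Cells were incubated for 24, 48 or 72 h at 37 °C and 5% CO2, then pulsed 24 h with 3H-thymidine. They were harvested onto glass filters and counted by liquid scintillation. Three wells per point, on three separate days (n = 9). IC50 was taken graphically.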

[4] = test system: A-431; test: Cytotoxicity against human A431 cells after 48 hrs by [3H]thymidine incorporation assay; outline: as §2
[5] = test system: A-431; test: Cytotoxicity against human A431 cells after 72 hrs by [3H]thymidine incorporation assay; outline: as §2
[6] = test system: HEp-2; test: Cytotoxicity against human HEP2 cells after 24 hrs by [3H]thymidine incorporation assay; outline: as §2
[7] = test system: HEp-2; test: Cytotoxicity against human HEP2 cells after 48 hrs by [3H]thymidine incorporation assay; outline: as §2
[8] = test system: HEp-2; test: Cytotoxicity against human HEP2 cells after 72 hrs by [3H]thymidine incorporation assay; outline: as §2
[9] = test system: MCF7; test: Cytotoxicity against human MCF7 cells after 24 hrs by [3H]thymidine incorporation assay; outline: as §2
[10] = test system: MCF7; test: Cytotoxicity against human MCF7 cells after 48 hrs by [3H]thymidine incorporation assay; outline: as §2
[11] = test system: MCF7; test: Cytotoxicity against human MCF7 cells after 72 hrs by [3H]thymidine incorporation assay; outline: as §2
[12] = test system: OVCAR-3; test: Cytotoxicity against human OVCAR-3 cells after 24 hrs by [3H]thymidine incorporation assay; outline: as §2
[13] = test system: OVCAR-3; test: Cytotoxicity against human OVCAR-3 cells after 48 hrs by [3H]thymidine incorporation assay; outline: as §2
[14] = test system: OVCAR-3; test: Cytotoxicity against human OVCAR-3 cells after 72 hrs by [3H]thymidine incorporation assay; outline: as §2
[15] = Cytotoxicity against human SK MEL28 cells after 24 hrs by [3H]thymidine incorporation assay; conditions: SK-MEL-28; outline: as §2
[16] = Cytotoxicity against human SK MEL28 cells after 48 hrs by [3H]thymidine incorporation assay; conditions: SK-MEL-28; outline: as §2
[17] = Cytotoxicity against human SK MEL28 cells after 72 hrs by [3H]thymidine incorporation assay; conditions: SK-MEL-28; outline: as §2
[18] = Cytotoxicity against human SK37 cells after 24 hrs by [3H]thymidine incorporation assay; outline: as §2
[19] = Cytotoxicity against human SK37 cells after 48 hrs by [3H]thymidine incorporation assay; outline: as §2
[20] = Cytotoxicity against human SK37 cells after 72 hrs by [3H]thymidine incorporation assay; outline: as §2
[21] = test system: SW872; test: Cytotoxicity against human SW872 cells after 24 hrs by [3H]thymidine incorporation assay; outline: as §2
[22] = test system: SW872; test: Cytotoxicity against human SW872 cells after 48 hrs by [3H]thymidine incorporation assay; outline: as §2
[23] = test system: SW872; test: Cytotoxicity against human SW872 cells after 72 hrs by [3H]thymidine incorporation assay
Outline: (§3)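 Adherent tumour cells at 1 × 10^6 cells/mL (100 µL per well) overlaid with an equal volume of medium carrying test substance across 0.25–4.00 µM. Medium-only controls. Incubated 24, 48 or 72 h at 37 °C, 5% CO2, then pulsed 24 h with 3H-thymidine and harvested onto glass filters for scintillation counting. Final DMSO 0.1%. Triplicate wells, three days (n = 9). IC50 read graphically from each experiment's dose curve.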

[24] = test system: ZR-75-1; test: Cytotoxicity against human ZR-75-1 cells after 24 hrs by [3H]thymidine incorporation assay; outline: as §3
[25] = test system: ZR-75-1; test: Cytotoxicity against human ZR-75-1 cells after 48 hrs by [3H]thymidine incorporation assay; outline: as §3
[26] = test system: ZR-75-1; test: Cytotoxicity against human ZR-75-1 cells after 72 hrs by [3H]thymidine incorporation assay; outline: as §3
[27] = test system: GTB; test: Cytotoxicity against human GTB cells at 0.01 to 2.0 uM after 5 hrs by MTT assay; outline: as §1
[28] = test system: HL-60; test: Cytotoxicity against human HL-60 cells at 0.01 to 2.0 uM after 5 hrs by MTT assay; outline: as §1
[29] = test system: A-431; test: Cytotoxicity against human A431 cells at 0.25 to 2.0 uM after 24 hrs by [3H]thymidine incorporation assay; outline: as §2
[30] = test system: A-431; test: Cytotoxicity against human A431 cells at 0.25 to 2.0 uM after 48 hrs by [3H]thymidine incorporation assay; outline: as §2
[31] = test system: A-431; test: Cytotoxicity against human A431 cells at 0.25 to 2.0 uM after 72 hrs by [3H]thymidine incorporation assay; outline: as §2
[32] = test system: HEp-2; test: Cytotoxicity against human HEP2 cells at 0.25 to 2.0 uM after 24 hrs by [3H]thymidine incorporation assay; outline: as §2
[33] = test system: HEp-2; test: Cytotoxicity against human HEP2 cells at 0.25 to 2.0 uM after 48 hrs by [3H]thymidine incorporation assay; outline: as §2
[34] = test system: HEp-2; test: Cytotoxicity against human HEP2 cells at 0.25 to 2.0 uM after 72 hrs by [3H]thymidine incorporation assay; outline: as §2
[35] = test system: MCF7; test: Cytotoxicity against human MCF7 cells at 0.25 to 2.0 uM after 24 hrs by [3H]thymidine incorporation assay; outline: as §2
[36] = test system: MCF7; test: Cytotoxicity against human MCF7 cells at 0.25 to 2.0 uM after 48 hrs by [3H]thymidine incorporation assay; outline: as §2
[37] = test system: MCF7; test: Cytotoxicity against human MCF7 cells at 0.25 to 2.0 uM after 72 hrs by [3H]thymidine incorporation assay; outline: as §2
[38] = test system: OVCAR-3; test: Cytotoxicity against human OVCAR-3 cells at 0.25 to 2.0 uM after 24 hrs by [3H]thymidine incorporation assay; outline: as §2
[39] = test system: OVCAR-3; test: Cytotoxicity against human OVCAR-3 cells at 0.25 to 2.0 uM after 48 hrs by [3H]thymidine incorporation assay; outline: as §2
[40] = test system: OVCAR-3; test: Cytotoxicity against human OVCAR-3 cells at 0.25 to 2.0 uM after 72 hrs by [3H]thymidine incorporation assay; outline: as §2
[41] = test system: SK-MEL-28; test: Cytotoxicity against human SK MEL28 cells at 0.25 to 2.0 uM after 24 hrs by [3H]thymidine incorporation assay; outline: as §2
[42] = test system: SK-MEL-28; test: Cytotoxicity against human SK MEL28 cells at 0.25 to 2.0 uM after 48 hrs by [3H]thymidine incorporation assay; outline: as §2
[43] = test system: SK-MEL-28; test: Cytotoxicity against human SK MEL28 cells at 0.25 to 2.0 uM after 72 hrs by [3H]thymidine incorporation assay; outline: as §2
[44] = test system: SK37; test: Cytotoxicity against human SK37 cells at 0.25 to 2.0 uM after 24 hrs by [3H]thymidine incorporation assay; outline: as §2
[45] = test system: SK37; test: Cytotoxicity against human SK37 cells at 0.25 to 2.0 uM after 48 hrs by [3H]thymidine incorporation assay; outline: as §2
[46] = test system: SK37; test: Cytotoxicity against human SK37 cells at 0.25 to 2.0 uM after 72 hrs by [3H]thymidine incorporation assay; outline: as §2
[47] = test system: SW872; test: Cytotoxicity against human SW872 cells at 0.25 to 2.0 uM after 24 hrs by [3H]thymidine incorporation assay; outline: as §3
[48] = test system: SW872; test: Cytotoxicity against human SW872 cells at 0.25 to 2.0 uM after 48 hrs by [3H]thymidine incorporation assay; outline: as §3
[49] = test system: SW872; test: Cytotoxicity against human SW872 cells at 0.25 to 2.0 uM after 72 hrs by [3H]thymidine incorporation assay; outline: as §3
[50] = test system: ZR-75-1; test: Cytotoxicity against human ZR-75-1 cells at 0.25 to 2.0 uM after 24 hrs by [3H]thymidine incorporation assay; outline: as §3
[51] = test system: ZR-75-1; test: Cytotoxicity against human ZR-75-1 cells at 0.25 to 2.0 uM after 48 hrs by [3H]thymidine incorporation assay; outline: as §3
[52] = test system: ZR-75-1; test: Cytotoxicity against human ZR-75-1 cells at 0.25 to 2.0 uM after 72 hrs by [3H]thymidine incorporation assay; outline: as §3

In the case of `C=C1C(=O)O[C@@H]2C[C@@H](C)[C@@H]3C=CC(=O)[C@@]3(C)[C@@H](O)[C@H]12` [HELENALIN], the IC50 [1] is reported as 270 nM, the IC50 [2] is reported as 320 nM and the IC50 [3] is reported as 900 nM. It also gave an IC50 [4] of 900 nM, an IC50 [5] of 800 nM and an IC50 [6] of 900 nM. It also gave an IC50 [7] of 900 nM, an IC50 [8] of 800 nM and an IC50 [9] of 800 nM. For the same molecule, the IC50 [10] was 500 nM, the IC50 [11] was 700 nM and the IC50 [12] was 1400 nM. It also gave an IC50 [13] of 1600 nM, an IC50 [14] of 1700 nM and an IC50 [15] of 1300 nM. The IC50 [16] was 900 nM, the IC50 [17] was 500 nM and the IC50 [18] was 1300 nM. It also gave an IC50 [19] of 1200 nM, an IC50 [20] of 700 nM and an IC50 [21] of 1400 nM. The IC50 [22] was 1200 nM, the IC50 [23] was 1200 nM and the IC50 [24] was 700 nM. For the same molecule, the IC50 [25] was 800 nM and the IC50 [26] was 1100 nM.
In the case of `C=C1C(=O)O[C@]23C[C@H]1CCC(CO[C@H]1O[C@@H](CO)[C@H](O)[C@@H](O)[C@@H]1O)=C2C(=O)C=C3C`, the Activity [27] is reported as “inactive”, the Activity [28] is reported as “inactive” and the Activity [29] is reported as “inactive”. For the same molecule, the Activity [30] was “inactive”, the Activity [31] was “inactive” and the Activity [32] was “inactive”. The Activity [33] was “inactive”, the Activity [34] was “inactive” and the Activity [35] was “inactive”. For the same molecule, the Activity [36] was “inactive”, the Activity [37] was “inactive” and the Activity [38] was “inactive”. For the same molecule, the Activity [39] was “inactive”, the Activity [40] was “inactive” and the Activity [41] was “inactive”. For the same molecule, the Activity [42] was “inactive”, the Activity [43] was “inactive” and the Activity [44] was “inactive”. For the same molecule, the Activity [45] was “inactive”, the Activity [46] was “inactive” and the Activity [47] was “inactive”. For the same molecule, the Activity [48] was “inactive”, the Activity [49] was “inactive” and the Activity [50] was “inactive”. For the same molecule, the Activity [51] was “inactive” and the Activity [52] was “inactive”.
